# Results: ChEMBL document CHEMBL1135512 (J Med Chem, 2002)
# Experiments:
# Plasmodium falciparum [1] = assay: Percent reversal against Plasmodium falciparum W2 at 1 uM DEEA; type: functional
# [2] = Partition coefficient (logD7.0); type: physicochemical; details: octanol/water
# Plasmodium falciparum [3] = assay: In vitro inhibitory activity against multidrug-resistant Plasmodium falciparum W2 Indochina; type: functional, organism-based
# Outline: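 Clone W2 (Indochina), sorbitol-synchronized, was grown in RPMI 1640 with 10% human serum, 25 mM HEPES and 25 mM NaHCO3, at final parasitemia 0.5% and hematocrit 1.5%. The drug was present for 48 h at 37 °C under 10% O2/6% CO2/84% N2. Growth was read as 3H-hypoxanthine uptake (1 μCi/well). IC50 came from nonlinear regression of log-dose/response as the geometric mean with 95% CI.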
# [4] = pKa of the compound; type: physicochemical
# [5] = Cytotoxicity against Chinese hamster ovary cells; type: cell-based, Cricetulus griseus
# Outline: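 Cells were then exposed to graded drug concentrations for 48 h at 37 °C, 5% CO2. MTT (1 mg/mL in PBS) was added for 3 h, and formazan was dissolved in DMSO and read at 570/630 nm. IC50 came from nonlinear regression versus drug-free wells.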
# [6] = Partition coefficient (logP); type: physicochemical; details: octanol/water
# Plasmodium falciparum [7] = assay: Accumulation coefficient of chloroquine at 1 uM-10 uM of DEEA against Plasmodium falciparum W2; Range is from 50-159; type: functional
# Outline: (§1)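 W2 infected erythrocytes were suspended in RPMI 1640 with 25 mM HEPES and 25 mM NaHCO3 (2% parasitemia, 2% hematocrit). They were mixed over silicone oil with buffer holding [3H]CQ (26 Ci/mmol) plus DEEA at 1 or 10 μM. Incubation was 1 h at 37 °C under 10% O2/6% CO2/84% N2, followed by 1 min centrifugation. Ratio = parasite [3H]CQ (infected minus uninfected cells) / same-volume buffer.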
# [8] = In vitro hemolytic concentration on uninfected erythrocytes.; type: functional, Homo sapiens
# Outline: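 Washed A+ human erythrocytes were held at 1.5% hematocrit in RPMI 1640 with 10% human serum, 25 mM HEPES and 25 mM NaHCO3. Drug (2 mM to 1 μM final, triplicate) was added for 42 h at 37 °C under 10% O2/6% CO2. Released hemoglobin in supernatant was measured with TMB/H2O2 at 455 nm. HC50 is relative to 5% saponin lysis, by nonlinear regression.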
# Plasmodium falciparum [9] = assay: Concentration required to reduce chloroquine IC50 by 50%; type: functional, organism-based
# Outline: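 Synergy isotopic microtest on sorbitol-synchronized W2 (Indochina) and 3D7 in RPMI 1640 with 10% human serum, HEPES/NaHCO3, parasitemia 0.5%, hematocrit 1.5%. CQ was combined with subinhibitory fixed DEEA concentrations, and 3H-hypoxanthine was added for 48 h at 37 °C under 10% O2/6% CO2/84% N2. Reversal IC50 is the DEEA concentration halving CQ IC50, found by nonlinear regression of log-dose/IC50.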
# [10] = Dissociation constant (pKa); type: physicochemical
# Plasmodium falciparum [11] = assay: Accumulation coefficient of chloroquine at 1 uM-10 uM of DEEA against Plasmodium falciparum W2; type: functional; outline: as §1
# Plasmodium falciparum [12] = assay: Accumulation coefficient of chloroquine at 1 uM-10 uM of DEEA against Plasmodium falciparum W2;Range is from 30-23; type: functional; outline: as §1
# Plasmodium falciparum [13] = assay: Percent reversal against Plasmodium falciparum W2 at 1 uM DEEA
# Plasmodium falciparum [14] = assay: Accumulation coefficient of chloroquine at 1 uM-10 uM of DEEA against Plasmodium falciparum W2;Range is from 30-32; type: functional; outline: as §1
# Plasmodium falciparum [15] = assay: Accumulation coefficient of chloroquine at 1 uM-10 um of DEEA against Plasmodium falciparum W2;Range is from 112-298; type: functional; outline: as §1
# Plasmodium falciparum [16] = assay: Accumulation coefficient of chloroquine at 1 uM-10 uM of DEEA against Plasmodium falciparum 3D7; type: functional
# Plasmodium falciparum [17] = assay: Accumulation coefficient of chloroquine at 1 uM-10 uMof DEEA against Plasmodium falciparum W2; type: functional; outline: as §1
# Plasmodium falciparum [18] = assay: Accumulation coefficient of chloroquine at 1 uM-10 uM of DEEA against Plasmodium falciparum W2; Range is from 37-42; type: functional; outline: as §1
Compound,Reversal (Plasmodium falciparum [1]),IC50 (Plasmodium falciparum [3]; Plasmodium falciparum),Cytotoxicity [5],HC50 [8],IC50 (Plasmodium falciparum [9]; Plasmodium falciparum),"logD ([2]; pH 7, read-out: logD)",pKa [10],Accumulation coefficient (Plasmodium falciparum [11]),logP ([6]; read-out: logP),further results
NCC1C2c3ccccc3C(c3ccccc32)C1CN (stereo not drawn),7%,8 µM,465 µM,>2000 µM,12.5 µM,,,,,logD ([2]; pH 7): -3.27; pKa [4]: 10.1; logP [6]: 1.89; Accumulation coefficient (Plasmodium falciparum [7]): 159
CC1C2c3ccccc3C(c3ccccc32)C1CN(C)C (stereo not drawn),60%,30 µM,711 µM,1402 µM,0.4 µM,2.25,8.99,62,4.24,
CN(C)C(=O)C1=C(C(=O)N(C)C)C2c3ccccc3C1c1ccccc12,0%,36.5 µM,> 2000 µM,>2000 µM,> 50 µM,2.15,,,2.15,Accumulation coefficient (Plasmodium falciparum [12]): 30
CC1C2c3ccccc3C(c3ccccc32)C1C(=O)Nc1cccnc1 (stereo not drawn),0%,164 µM,93 µM,>2000 µM,,3.85,4.14,10,3.85,
O=C(NCCCCCCCCCCNC(=O)C1=CC2c3ccccc3C1c1ccccc12)C1=CC2c3ccccc3C1c1ccccc12,0%,8 µM,> 2000 µM,>2000 µM,,,-1.14,34,,logD [2]: 9.16; logP [6]: 9.16
COc1ccc(CCN(C)CCCC(C#N)(c2ccc(OC)c(OC)c2)C(C)C)cc1OC (stereo not drawn),57%,13.4 µM,,861 µM,0.8 µM,,8.29,97,,
CN(C)C(=O)C1C2c3ccccc3C(c3ccccc32)C1C(=O)N(C)C (stereo in doubt; 4),0%,,> 2000 µM,,,,,,,IC50 (Plasmodium falciparum [3]): 35.5 µM
CN(C)CC1C2c3ccccc3C(c3ccccc32)C1CN(C)C (stereo in doubt; 5),,2 µM,1035 µM,>2000 µM,0.25 µM,0,9.19,,3.41,Reversal (Plasmodium falciparum [13]): 80%
CN(C)C(=O)C1C2c3ccccc3C(c3ccccc32)C1C(=O)N(C)C (stereo in doubt; 17),3%,,1558 µM,>2000 µM,9 µM,1.7,-1.34,,1.7,IC50 (Plasmodium falciparum [3]): 12.4 µM; Accumulation coefficient (Plasmodium falciparum [14]): 32
CN(C)CC1C2c3ccccc3C(c3ccccc32)C1CN(C)C (stereo in doubt; 19),80%,,> 2000 µM,,,,,,,IC50 (Plasmodium falciparum [3]): 4 µM; Accumulation coefficient (Plasmodium falciparum [15]): 298; IC50 (Plasmodium falciparum [9]): 0.4 µM
CCN(CC)CCCC(C)Nc1ccnc2cc(Cl)ccc12 (stereo not drawn) [CHLOROQUINE],0%,0.9 µM,,,,,,,,Accumulation coefficient (Plasmodium falciparum [16]): 191; Accumulation coefficient (Plasmodium falciparum [17]): 18
CNC1(C)C2CCC(C2)C1(C)C (stereo not drawn) [MECAMYLAMINE],15%,91.4 µM,,,6 µM,-0.4,11,45,,logP [6]: 2.13
CC(CN1c2ccccc2Sc2ccccc21)N(C)C (stereo not drawn) [PROMETHAZINE],67%,20 µM,702 µM,618 µM,0.4 µM,1.96,8.89,,3.86,Accumulation coefficient (Plasmodium falciparum [18]): 42
